Blank lines part the entries; values can stand above or below the molecule they belong to.
Experiments:
SH-SY5Y = assay: Cytotoxicity against human SH-SY5Y cells assessed as reduction in cell viability after 56 hrs by MTT assay; format: functional, cell-based
[1] = biological target: Nicotinamide phosphoribosyltransferase (Mus musculus, UniProt Q99KQ4); assay: Inhibition of recombinant mouse NAMPT expressed in bacterial expression system using nicotinamide as substrate after 1 hr by fluorescence based NMNAT-3 enzyme coupled assay
Chain of Nicotinamide phosphoribosyltransferase (Q99KQ4 whole entry): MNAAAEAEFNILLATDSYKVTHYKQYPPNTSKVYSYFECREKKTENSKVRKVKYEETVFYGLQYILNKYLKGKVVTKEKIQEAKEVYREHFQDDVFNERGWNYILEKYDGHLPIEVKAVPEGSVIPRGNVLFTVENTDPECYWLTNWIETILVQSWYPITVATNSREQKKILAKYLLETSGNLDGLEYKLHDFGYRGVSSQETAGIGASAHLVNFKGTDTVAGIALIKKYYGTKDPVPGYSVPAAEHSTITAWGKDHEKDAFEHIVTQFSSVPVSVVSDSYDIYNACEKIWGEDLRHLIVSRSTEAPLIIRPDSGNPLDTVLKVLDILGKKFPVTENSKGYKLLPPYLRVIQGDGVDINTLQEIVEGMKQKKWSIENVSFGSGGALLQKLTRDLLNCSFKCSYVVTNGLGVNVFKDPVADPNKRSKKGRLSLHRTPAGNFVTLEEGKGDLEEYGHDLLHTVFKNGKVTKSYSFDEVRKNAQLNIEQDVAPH

Liver [2] = assay: Drug metabolism in human liver microsomes assessed as pyridine N-oxidation by measuring 7-(4-(pyridin-3-yl)-1H-1,2,3-triazol-1-yl)heptanoic acid formation after 60 mins in presence of NADPH-regenerating system by LC-UV analysis; format: ADME, microsome
Procedure, shortened: (§1)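 Metabolites were characterized by LC-ESI-MSn on supernatants of 60 min, 37 °C incubations. Each used 50 μM substrate with rat or human liver microsomes (1.0 mg/ml protein) in 50 mM Tris-HCl pH 7.4 with 3.3 mM MgCl2, 1% acetonitrile and an NADPH-regenerating system. Reactions were quenched with cold acetonitrile and centrifuged.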

Liver [3] = assay: Drug metabolism in human liver microsomes assessed as pyridine N-oxidation by measuring biphenyl-2-carboxamide formation after 60 mins in presence of NADPH-regenerating system by LC-UV analysis; format: ADME, microsome; settings: 1 h; procedure, shortened: as §1
Liver [4] = assay: Drug metabolism in Wistar Han rat liver microsomes assessed as pyridine N-oxidation by measuring 7-(4-(pyridin-3-yl)-1H-1,2,3-triazol-1-yl)heptanoic acid formation after 60 mins in presence of NADPH-regenerating system by LC-UV analysis; format: ADME, microsome; procedure, shortened: as §1
Liver [5] = assay: Drug metabolism in Wistar Han rat liver microsomes assessed as pyridine N-oxidation by measuring biphenyl-2-carboxamide formation after 60 mins in presence of NADPH-regenerating system by LC-UV analysis; format: ADME, microsome; settings: 1 h; procedure, shortened: as §1
Liver [6] = assay: Drug level in human liver microsomes treated with N-(7-(4-(Pyridin-3-yl)-1H-1,2,3-triazol-1-yl)heptyl)-[1,1'-biphenyl]-2-carboxamide after 60 mins in presence of NADPH-regenerating system by LC-UV analysis; format: ADME, microsome
Procedure, shortened: (§2)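 Substrate at 50 μM final, with rat or human liver microsomes at 1.0 mg/ml protein, in 50 mM Tris-HCl pH 7.4. Mix held 3.3 mM MgCl2, 1% acetonitrile and an NADPH-regenerating system (1.3 mM β-NADP, 3.3 mM glucose 6-phosphate, 0.4 U/ml G6PDH). Shaken 60 min at 37 °C, stopped with ice-cold acetonitrile. LC-UV gave % residual substrate versus a no-microsome control, mean of two replicates.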

Liver [7] = assay: Drug level in Wistar Han rat liver microsomes treated with N-(7-(4-(Pyridin-3-yl)-1H-1,2,3-triazol-1-yl)heptyl)-[1,1'-biphenyl]-2-carboxamide after 60 mins in presence of NADPH-regenerating system by LC-UV analysis; format: ADME, microsome; procedure, shortened: as §2
Liver [8] = assay: Drug level in human liver microsomes treated with N-(biphenyl-2-yl)-8-(4-(pyridin-3-yl)-1H-1,2,3-triazol-1-yl)octanamide after 60 mins by LC-ESI-MS analysis; format: ADME, microsome
Liver [9] = assay: Drug level in Wistar Han rat liver microsomes treated with N-(biphenyl-2-yl)-8-(4-(pyridin-3-yl)-1H-1,2,3-triazol-1-yl)octanamide after 60 mins by LC-ESI-MS analysis; format: ADME, microsome
[10] = Homo sapiens, SH-SY5Y, 56 h, read-out: EC50

Compound: O=S(=O)(NCCCCCCCCn1cc(-c2cccnc2)nn1)c1ccccc1Br
- EC50 (SH-SY5Y; [10]): 171 nM

Compound: c1ccc(-c2ccccc2-n2cc(CCCCCCCc3cn(-c4cccnc4)nn3)nn2)cc1
- EC50 (SH-SY5Y; [10]): > 500 nM

Compound: O=S(=O)(NCCCCCCCn1cc(-c2cccnc2)nn1)c1ccccc1Br
- EC50 (SH-SY5Y; [10]): 162 nM

- IC50 ([1]; read-out: IC50): 25.4 nM
Compound: c1ccc(-c2ccccc2OCCCCCCCCn2cc(-c3cccnc3)nn2)cc1
- EC50 (SH-SY5Y; [10]): 8.2 nM

Compound: c1ccc(-c2ccccc2CNCCCCCCCCn2cc(-c3cccnc3)nn2)cc1
- EC50 (SH-SY5Y; [10]): 205 nM

- IC50 ([1]; read-out: IC50): 15.6 nM
Compound: c1ccc(-c2ccccc2OCCc2ccc(Cn3cc(-c4cccnc4)nn3)cc2)cc1
- EC50 (SH-SY5Y; [10]): 2.4 nM

Compound: O=C(CCCCCCCc1cnc(-c2cccnc2)s1)Nc1ccccc1-c1ccccc1
- EC50 (SH-SY5Y; [10]): 5250 nM

- IC50 [1]: Not Active
- Drug metabolism (Liver [2]): Metabolite_Detected
- Drug metabolism (Liver [3]): Metabolite_Detected
- Drug metabolism (Liver [4]): Metabolite_Detected
- Drug metabolism (Liver [5]): Metabolite_Detected
Compound: [O-][n+]1cccc(-c2cn(CCCCCCOc3ccccc3-c3ccccc3)nn2)c1
- EC50 (SH-SY5Y; sh-sy5y): Not Active

Compound: O=C(NCCCCCCn1cc(-c2cccnc2)nn1)Nc1ccccc1-c1ccccc1
- EC50 (SH-SY5Y; [10]): 43 nM

Compound: O=S(=O)(NCCCCCCn1cc(-c2cccnc2)nn1)c1ccccc1Br
- EC50 (SH-SY5Y; [10]): 175 nM

- IC50 ([1]; read-out: IC50): 31.3 nM
Compound: c1ccc(-c2ccccc2OCCCCCCCn2cc(-c3cccnc3)nn2)cc1
- EC50 (SH-SY5Y; [10]): 15 nM

- IC50 ([1]; read-out: IC50): 32.4 nM
Compound: O=C(NCCCCCCCn1cc(-c2cccnc2)nn1)Nc1ccccc1-c1ccccc1
- EC50 (SH-SY5Y; [10]): 7 nM

- Drug metabolism (Liver [6]): Metabolite_Detected
- Drug metabolism (Liver [7]): Metabolite_Detected
Compound: O=C(O)CCCCCCn1cc(-c2cccnc2)nn1

- Drug metabolism (Liver [8]): Metabolite_Detected
- Drug metabolism (Liver [9]): Metabolite_Detected
Compound: O=C(O)CCCCCCCn1cc(-c2cccnc2)nn1

Compound: O=S(=O)(NCCCCCCn1cc(-c2cccnc2)nn1)c1ccccc1-c1ccccc1
- EC50 (SH-SY5Y; [10]): 100 nM

Compound: O=C(Nc1ccccc1-c1ccccc1)OCCCCCCCCn1cc(-c2cccnc2)nn1
- EC50 (SH-SY5Y; [10]): 255 nM

Compound: c1ccc(-c2ccccc2CNCCCCCCn2cc(-c3cccnc3)nn2)cc1
- EC50 (SH-SY5Y; [10]): 202 nM

Compound: O=C(NCCCCCCCCn1cc(-c2cccnc2)nn1)Nc1ccccc1-c1ccccc1
- EC50 (SH-SY5Y; [10]): 154 nM

Compound: O=C(Nc1ccccc1-c1ccccc1)OCCCCCCn1cc(-c2cccnc2)nn1
- EC50 (SH-SY5Y; [10]): 34 nM

- IC50 [1]: Not Active
- Drug metabolism (Liver [2]): Metabolite_Detected
- Drug metabolism (Liver [3]): Metabolite_Detected
- Drug metabolism (Liver [4]): Metabolite_Detected
- Drug metabolism (Liver [5]): Metabolite_Detected
Compound: O=C(NCCCCCCCn1cc(-c2ccc[n+]([O-])c2)nn1)c1ccccc1-c1ccccc1
- EC50 (SH-SY5Y; sh-sy5y): Not Active
